Source: article PMC8669716 (ACS Pharmacology & Translational Science, 2021)

How the values were obtained:
[1] = target: T1, human recombinant LSD1 enzyme (Homo sapiens, UniProt O60341); experiment: LSD1 HTRF assay; assay type: biochemical
AML cell line TF-1a = experiment: AML cell viability; assay type: cell-based; settings: for EC50: TF-1a, read-out: EC50 viability, AML cell lines
SCLC patients = settings: cited from earlier work
SCLC cell line NCI-H510A = experiment: SCLC cell viability; assay type: cell-based; settings: Homo sapiens, 240 h, read-out: EC50 viability NCI-H510A
LSD1 in MV(4;11) cells = LSD1 in MV(4;11) cells (Homo sapiens, UniProt O60341); experiment: LSD1 target engagement; assay type: cell-based; settings: 24 h, 2000, 200, 20 and 2 nM
[2] = target: recombinant LSD1 / GFI1B SNAG domain peptide interaction (Homo sapiens, UniProt O60341); experiment: GFI1B-peptide/LSD1 interaction assay; assay type: binding; settings: 2 μM, 200 nM, 20 nM and 2 nM
[3] = target: INSM1/LSD1 interaction in NCI-H510A cells (Homo sapiens, UniProt O60341); experiment: INSM1/LSD1 interaction ELISA on NCI-H510A lysates; assay type: cell-based; settings: 24 h, 2000, 200, 20 and 2 nM
[4] = tested on: GRP gene expression in NCI-H510A cells; experiment: GRP gene expression by qRT-PCR; assay type: cell-based; settings: 6 days, 2000, 200, 20 and 2 nM
Summary of the method: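 NCI-H510A SCLC cells (mycoplasma-free) seeded at 0.5 million per 5 mL complete RPMI-1640 (10% FBS, 2 mM l-glutamine). They were treated with test compound at 2000, 200, 20 and 2 nM for 6 days at 37 °C, 5% CO2. Pellets of 0.5 million cells were PBS-washed and stored at −80 °C, then total RNA was extracted for qRT-PCR of GRP; N = 1, n = 3.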

RR-AML patients = settings: cited from earlier work
[5] = Stability in aqueous buffer; assay type: physicochemical; settings: aqueous buffer at 37 °C, LCMS, day 6
Summary of the method: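 A 20 mM DMSO solution of test compound was diluted with PBS and held at 37 °C. Samples were analysed by LCMS at T = 0, 4 and 6 days, using one of three compound-specific HPLC method conditions.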

[6] = cited from earlier work
[7] = target: T1, human recombinant LSD1 enzyme; experiment: LSD1 peroxidase; assay type: biochemical
[8] = target: T2, human recombinant LSD2 enzyme (Homo sapiens, UniProt Q8NB78); experiment: LSD2 HTRF assay; assay type: biochemical; settings: read-out: LSD2 inhibition
T2 sequence (Q8NB78 1-822): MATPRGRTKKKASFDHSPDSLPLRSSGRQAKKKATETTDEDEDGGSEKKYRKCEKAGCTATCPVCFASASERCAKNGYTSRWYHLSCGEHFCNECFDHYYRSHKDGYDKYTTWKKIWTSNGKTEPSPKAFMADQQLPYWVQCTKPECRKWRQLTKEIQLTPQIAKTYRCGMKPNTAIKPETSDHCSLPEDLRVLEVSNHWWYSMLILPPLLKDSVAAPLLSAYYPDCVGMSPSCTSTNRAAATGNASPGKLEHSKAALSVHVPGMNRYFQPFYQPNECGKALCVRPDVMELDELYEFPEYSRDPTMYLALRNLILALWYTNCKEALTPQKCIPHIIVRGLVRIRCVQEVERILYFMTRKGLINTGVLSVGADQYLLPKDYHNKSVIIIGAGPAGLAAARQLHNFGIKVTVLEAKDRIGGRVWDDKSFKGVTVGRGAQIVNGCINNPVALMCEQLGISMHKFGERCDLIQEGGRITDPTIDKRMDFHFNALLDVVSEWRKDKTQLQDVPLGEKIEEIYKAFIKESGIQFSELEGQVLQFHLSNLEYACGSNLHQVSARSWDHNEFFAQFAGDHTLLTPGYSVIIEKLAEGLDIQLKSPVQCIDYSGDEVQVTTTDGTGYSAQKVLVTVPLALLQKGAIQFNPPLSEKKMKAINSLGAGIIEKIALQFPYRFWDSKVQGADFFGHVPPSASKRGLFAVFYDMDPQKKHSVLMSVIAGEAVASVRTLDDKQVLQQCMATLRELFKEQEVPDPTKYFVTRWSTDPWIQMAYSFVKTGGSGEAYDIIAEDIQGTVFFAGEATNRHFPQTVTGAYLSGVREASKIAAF

[9] = tested on: CD11b induction in THP-1 cells; experiment: AML differentiation: CD11b by flow cytometry; assay type: cell-based; settings: THP-1, 0.02 to 2000 nM, 96 h
LSD1 in NCI-H510A cells = LSD1 in NCI-H510A cells (Homo sapiens, UniProt O60341); experiment: LSD1 target engagement; assay type: cell-based; settings: 24 h, 2000, 200, 20 and 2 nM
[10] = target: T1, human recombinant LSD1 enzyme; settings: incubation at 10-fold IC50, 100-fold dilution

## O=C(O)c1ccc(CN2CCC(CN[C@@H]3C[C@H]3c3ccccc3)CC2)cc1 [GSK-2879552]
[1]
  fold less active than iadademstat in the LSD1 HTRF assay: 491 fold
AML cell line TF-1a
  fold less active than iadademstat in the (TF-1a) AML viability assays: 849 fold
SCLC patients
  G3/4 encephalopathy: 10%

## c1ccc([C@@H]2C[C@H]2NC2CCNCC2)cc1 [OG-668]
SCLC cell line NCI-H510A
  EC50: 0.00117 µM
LSD1 in MV(4;11) cells
  LSD1 TE: high LSD1 TE at all concentrations tested
[2]
  disruption of LSD1/GFI1B interaction: shows reduction of the LSD1/GFI1B interaction in the 2 μM to 2 nM range
[3]
  disruption of LSD1/INSM1 PPI: reduction of the LSD1/INSM1 interaction at all four concentrations
[4]
  effect on GRP expression: reduce GRP expression at all concentrations

## CN1CCN(C(=O)[C@H](CCCN[C@@H]2C[C@H]2c2ccc(F)cc2)NC(=O)c2ccc(-n3ccnn3)cc2)CC1 [bomedemstat]
[1]
  fold less active than iadademstat in the LSD1 HTRF assay: 174 fold
AML cell line TF-1a
  fold less active than iadademstat in the (TF-1a) AML viability assays: 345 fold

## N[C@H]1CC[C@H](N[C@@H]2C[C@H]2c2ccccc2)CC1 [iadademstat]
SCLC cell line NCI-H510A
  EC50: 0.00016 µM
[4]
  effect on GRP expression: most potently inhibits the expression of the neuroendocrine biomarker (including at 2 nM)
RR-AML patients
  safety and tolerability: safe and well-tolerated

## C#CCN(C)Cc1ccccc1 [pargyline]
AML cell line TF-1a
  EC50: > 2 µM
SCLC cell line NCI-H510A
  EC50: > 2 µM

## NNCCc1ccccc1 [phenelzine]
[5]
  T = 6 days purity (parent compound remaining): 4%
AML cell line TF-1a
  EC50: > 2 µM
SCLC cell line NCI-H510A
  EC50: > 2 µM

## COc1ccc(-c2c(-c3ccc(C#N)c(F)c3)nc(N3CCC(N)CC3)n(C)c2=O)cc1F [pulrodemstat]
SCLC cell line NCI-H510A
  EC50: 0.00177 µM
[6]; humans
  half-life: ≈ 70 h
[6]; monotherapy
  adverse events reported: Thrombocytopenia and neutropenia events

## C/C(=N\NC(=O)c1cccc(S(=O)(=O)N2CCN(C)CC2)c1)c1cc(Cl)ccc1O [seclidemstat]
[1]; LSD1 IC50, HTRF assay
  IC50: 1.3 µM
[7]
  IC50: 2.4 µM
[8]
  inhibition at 10 µM: < 50%
[5]
  T = 6 days purity (parent compound remaining): 72%
SCLC cell line NCI-H510A
  EC50: 0.184 µM
[9]
  induction of CD11b marker: does not induce the CD11b marker
LSD1 in NCI-H510A cells
  LSD1 TE: did not show any significant LSD1 TE at the concentrations tested
[2]
  disruption of LSD1/GFI1B interaction: does not disrupt the LSD1/GFI1B interaction
[3]
  disruption of LSD1/INSM1 PPI: totally inactive
[4]
  effect on GRP expression: does not impact GRP expression
[10]
  recovery of LSD1 activity upon jump dilution: 62%
